In ChEMBL document CHEMBL1130413, “Novel 3'-C/N-substituted 2',3'-beta-D-dideoxynucleosides as potential chemotherapeutic agents. 1. Thymidine derivatives: synthesis, structure, and broad spectrum antiviral properties” (J Med Chem, 1997):
In brackets after ≈: the same amount, converted by molar mass.

Experiments:
CEM-TK(-) [1] = experiment: Cytotoxic concentration which is required to reduce CEM/TK- cell viability by 50%.; type: functional; conditions: Homo sapiens
CEM-TK(-) [2] = experiment: 50% effective concentration of compound which is required to protect Thymidine kinase deficient human CEM (CEM/TK-) cells against HIV-2.; type: functional, cell-based
CCRF-CEM [3] = experiment: Cytotoxic concentration which is required to reduce human CEM cell viability by 50%.; type: functional
In short: (§1)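 Human CEM or Molt-4 cells seeded at 7.5 × 10^5 cells/mL with varying compound concentrations. Incubated 3 days at 37 °C in humidified CO2. Viable cells counted with a Coulter counter. Value is the concentration reducing viable cell number by 50%.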

CCRF-CEM [4] = experiment: 50% effective concentration of compound which is required to protect human CEM cells against HIV-1 induced giant cell formation.; type: functional, cell-based
In short: (§2)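 CEM cells at 250000–300000 cells/mL infected with HIV-1 (IIIB) or HIV-2 (ROD) at 100 CCID50/mL. Infected cells mixed with serial compound dilutions and incubated 4 days at 37 °C. Syncytium (giant cell) formation then scored. Values averaged over two independent experiments.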

CCRF-CEM [5] = experiment: 50% effective concentration of compound which is required to protect human CEM cells against HIV-2 induced giant cell formation.; type: functional, cell-based; in short: as §2
E6SM [6] = experiment: 50% Minimum inhibitory concentration which is required to reduce cytopathogenicity induced by (196) strain of HSV-2 virus on human E6SM cells.; type: functional
In short: (§3)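 Confluent cell monolayers infected with 100 CCID50 virus and left 1 h for adsorption. Residual virus then removed and compound added at serial dilutions (400, 200, 100 ... µg/mL). Value is the concentration giving 50% reduction of CPE.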

E6SM [7] = experiment: 50% Minimum inhibitory concentration which is required to reduce cytopathogenicity induced by (G) strain of HSV-2 virus on human E6SM cells.; type: functional; in short: as §3
E6SM [8] = experiment: 50% Minimum inhibitory concentration which is required to reduce cytopathogenicity induced by (KOS) strain of HSV-1 virus on human E6SM cells.; type: functional; in short: as §3
E6SM [9] = experiment: 50% Minimum inhibitory concentration which is required to reduce cytopathogenicity induced by (Lyons) strain of HSV-2 virus on human E6SM cells.; type: functional; in short: as §3
E6SM [10] = experiment: 50% Minimum inhibitory concentration which is required to reduce cytopathogenicity induced by (Mc Intyre) strain of HSV-1 virus on human E6SM cells.; type: functional; in short: as §3
E6SM [11] = experiment: 50% Minimum inhibitory concentration which is required to reduce cytopathogenicity induced by TK-(B2006) strain of HSV-1 virus on human E6SM cells.; type: functional; in short: as §3
FM3A [12] = experiment: EC50 is the cytotoxic concentration of compound required to reduce FM3A/TK- (Thymidine kinase deficient murine mammary carcinoma cells) cell viability by 50%.; type: functional, cell-based; conditions: Mus musculus
In short: (§4)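 Murine L1210 or FM3A-derived cells seeded at 5 × 10^5 cells/mL with varying compound concentrations. Incubated 2 days at 37 °C in humidified CO2. Viable cells counted with a Coulter counter. Value is the concentration reducing viable cell number by 50%.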

FM3A [13] = experiment: EC50 is the cytotoxic concentration of compound required to reduce FM3A/TK- HSV-1TK+ cell viability by 50%.; type: functional, cell-based; conditions: Mus musculus; in short: as §4
FM3A [14] = experiment: EC50 is the cytotoxic concentration of compound required to reduce FM3A (murine mammary carcinoma cells) cell viability by 50%.; type: functional, cell-based; conditions: Mus musculus; in short: as §4
HEL [15] = experiment: 50% Minimum inhibitory concentration which is required to reduce cytopathogenicity induced by TK-(B2006) strain of HSV-1 virus on human embryonic HEL cells.; type: functional; in short: as §3
HEL [16] = experiment: 50% Minimum inhibitory concentration which is required to reduce cytopathogenicity induced by (G) strain of HSV-2 virus on human embryonic HEL cells.; type: functional; in short: as §3
HEL [17] = experiment: 50% Minimum inhibitory concentration which is required to reduce cytopathogenicity induced by (KOS) strain of HSV-1 virus on human embryonic HEL cells.; type: functional; in short: as §3
HEL [18] = experiment: 50% Minimum inhibitory concentration which is required to reduce cytopathogenicity induced by (Lyons) strain of HSV-2 virus on human embryonic HEL cells.; type: functional; in short: as §3
HEL [19] = experiment: 50% Minimum inhibitory concentration which is required to reduce cytopathogenicity induced by (Mc Intyre) strain of HSV-1 virus on human embryonic HEL cells.; type: functional; in short: as §3
MT4 [20] = experiment: 50% effective concentration of compound which is required to protect human MT-4 cells against cytopathogenicity of HIV-1.; type: functional, cell-based
MT4 [21] = experiment: 50% effective concentration of compound which is required to protect human MT-4 cells against cytopathogenicity of HIV-2.; type: functional, cell-based
L1210 = experiment: EC50 is the cytotoxic concentration of compound required to reduce L1210 (murine leukemia cells) cell viability by 50%.; type: functional, cell-based; conditions: Mus musculus; in short: as §4
MT4 [22] = experiment: Cytotoxic concentration which is required to reduce human MT-4 cell viability by 50%.; type: functional
MOLT-4 = experiment: EC50 is the cytotoxic concentration of compound required to reduce Molt4/C8 (human T-lymphocyte) cell viability by 50%.; type: functional, cell-based; in short: as §1
[23] = Minimum cytotoxic concentration which causes microscopically detectable alteration of normal cell morphology after 2 days of incubation.; type: functional; conditions: 48 h
In short: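 Uninfected E6SM cells exposed to compound for 2 days. Minimum concentration giving a microscopically detectable change in normal cell morphology recorded.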

[24] = Selectivity index of HIV-1 and HIV-2 with respect to CEM cells; type: functional, CCRF-CEM
In short: (§5)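 Selectivity index calculated as average CC50 divided by average EC50. Each average comes from two independent experiments, using HIV-1 (IIIB) and HIV-2 (ROD) in CEM or MT-4 cells.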

[25] = Selectivity index of HIV-1 and HIV-2 with respect to MT-4 cells; type: functional, MT4; in short: as §5
E6SM [26] = experiment: 50% Minimum inhibitory concentration which is required to reduce cytopathogenicity induced by (F) strain of HSV-1 virus on human E6SM cells.; type: functional; in short: as §3
HepG2 = experiment: 50% Effective concentration of compound required for inhibiting intracellular viral replicative intermediate DNA in HBV-transfected 2.2.15 cell line.; type: functional, cell-based; conditions: Homo sapiens
In short: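 2.2.15 cells (HBV-transfected, Hep-G2-derived) in DMEM with 4% FBS and 0.5 mM glutamine; drug exposure 9 days, medium changed every 3 days. Total intracellular DNA extracted and Southern-blotted with a 32P-labelled full-length HBV probe. Replicative intermediate DNA in treated cells compared with untreated 2.2.15 cells; Hep-G2 as negative control.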

HEL [27] = experiment: 50% Minimum inhibitory concentration which is required to reduce cytopathogenicity induced by (OKA) strain of Varicella Zoster virus on human embryonic HEL cells.; type: functional
HeLa = experiment: 50% Minimum inhibitory concentration which is required to reduce cytopathogenicity induced by Vesicular Stomatitis virus (VSV) in Hela cells.; type: functional; conditions: Homo sapiens; in short: as §3

| Structure (SMILES) | CC50 (CEM-TK(-) [1]) [µg/mL] | EC50 (CEM-TK(-) [2]) [µg/mL] | CC50 (CCRF-CEM [3]) [µg/mL] | EC50 (CCRF-CEM [4]) [µg/mL] | EC50 (CCRF-CEM [5]) [µg/mL] | MIC (E6SM [6]) [µg/mL] | MIC (E6SM [7]) [µg/mL] | MIC (E6SM [8]) [µg/mL] | MIC (E6SM [9]) [µg/mL] | MIC (E6SM [10]) [µg/mL] | MIC (E6SM [11]) [µg/mL] | EC50 (FM3A [12]) [µg/mL] | EC50 (FM3A [13]) [µg/mL] | EC50 (FM3A [14]) [µg/mL] | EC50 (MT4 [20]) [µg/mL] | EC50 (MT4 [21]) [µg/mL] | EC50 (L1210) [µg/mL] | CC50 (MT4 [22]) [µg/mL] | EC50 (MOLT-4) [µg/mL] | MCC [23] [µg/mL] | further results |
| --- | --- | --- | --- | --- | --- | --- | --- | --- | --- | --- | --- | --- | --- | --- | --- | --- | --- | --- | --- | --- | --- |
| Cc1cn(C2CC([N+](=O)[O-])C(CO)O2)c(=O)[nH]c1=O (stereo not given) | > 200 | > 100 | 168 (≈ 619 µM) | > 100 | 100 (≈ 369 µM) | > 200 | > 200 | > 200 | > 200 | > 200 | > 200 | > 200 | > 200 | > 200 | 1 (≈ 3.69 µM) | 2.2 (≈ 8.11 µM) | 58 (≈ 214 µM) | 93 (≈ 343 µM) | 70 (≈ 258 µM) | > 200 | MIC (HEL [15]): > 50 µg/mL; MIC (HEL [16]): 20 µg/mL (≈ 73.7 µM); MIC (HEL [17]): 5 µg/mL (≈ 18.4 µM); MIC (HEL [18]): 25 µg/mL (≈ 92.2 µM); MIC (HEL [19]): 20 µg/mL (≈ 73.7 µM); Selectivity index [24]: >1.7; Selectivity index [25]: 79; MIC (E6SM [26]): > 200 µg/mL |
| CO/N=C1/C[C@H](n2cc(C)c(=O)[nH]c2=O)O[C@@H]1CO.CO/N=C1\C[C@H](n2cc(C)c(=O)[nH]c2=O)O[C@@H]1CO | > 200 | > 100 | > 200 | 26 | 27 | > 200 | > 200 | > 200 | > 200 | > 200 | > 200 | > 200 | > 200 | > 200 | 3.3 | 4.6 | 112 | 182 | > 200 | > 200 | MIC (HEL [15]): > 50 µg/mL; MIC (HEL [16]): > 50 µg/mL; MIC (HEL [17]): 50 µg/mL; MIC (HEL [18]): 35 µg/mL; MIC (HEL [19]): > 50 µg/mL; Selectivity index [24]: 8; Selectivity index [25]: 64; MIC (E6SM [26]): > 200 µg/mL |
| Cc1cn(C2C/C(=N\O)C(CO)O2)c(=O)[nH]c1=O (stereo not given) | > 100 | 20 (≈ 78.4 µM) | 9.9 (≈ 38.8 µM) | 0.4 (≈ 1.57 µM) | 0.35 (≈ 1.37 µM) | 11 (≈ 43.1 µM) | 0.7 (≈ 2.74 µM) | 0.4 (≈ 1.57 µM) | 1.4 (≈ 5.49 µM) | 1.3 (≈ 5.09 µM) | > 200 | > 200 | > 200 | > 200 | 0.025 (≈ 0.098 µM) | 0.03 (≈ 0.118 µM) | 1.1 (≈ 4.31 µM) | 1.6 (≈ 6.27 µM) | 1.2 (≈ 4.7 µM) | > 400 | EC50 (HepG2): 0.25 µg/mL (≈ 0.98 µM); MIC (HEL [15]): > 50 µg/mL; MIC (HEL [16]): 0.5 µg/mL (≈ 1.96 µM); MIC (HEL [17]): 1.4 µg/mL (≈ 5.49 µM); MIC (HEL [18]): 0.31 µg/mL (≈ 1.21 µM); MIC (HEL [19]): 0.85 µg/mL (≈ 3.33 µM); MIC (HEL [27]): 20 µg/mL (≈ 78.4 µM); MIC (HeLa): 135 µg/mL (≈ 529 µM); Selectivity index [24]: 28; Selectivity index [25]: 88; MIC (E6SM [26]): 0.5 µg/mL (≈ 1.96 µM) |
| Cc1cn(C2C/C(=[N+](/[O-])O)C(CO)O2)c(=O)[nH]c1=O (stereo not given) | > 200 | > 100 | 247 (≈ 911 µM) | 13 (≈ 47.9 µM) | 10 (≈ 36.9 µM) | > 200 | > 200 | 35 (≈ 129 µM) | > 200 | 35 (≈ 129 µM) | > 200 | > 200 | > 200 | > 200 | 0.86 (≈ 3.17 µM) | 1.2 (≈ 4.42 µM) | 25 (≈ 92.2 µM) | 91 (≈ 336 µM) | 17 (≈ 62.7 µM) | > 200 | Selectivity index [24]: 25; Selectivity index [25]: 102; MIC (E6SM [26]): 9 µg/mL (≈ 33.2 µM) |
